This excerpt belongs to a sample that is enriched for hits.
Candida biofilm: kills Candida albicans biofilms | AID 834 | hit rate 0.14% among 85,000 | inhibition, % at 6 µM | C. albicans biofilm + clotrimazole, Alamar Blue;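 active = inhibition above 20%; inactive = inhibition below 20%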;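 note: preformed 24 hr biofilms exposed to compound for 48 hr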
MMP-13 inhibitor: blocks human MMP13 activity; hit rate 0.07% among 65,000; AID 570; MMP-13 fTHP FRET cleavage, Mca fluorescence; inhibition, % at 4 µM; P45452;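 active = inhibition above the mean of compound-free control plate wells plus 3 SD, cut at about 14% in these data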
hDAT+cocaine: human DAT dopamine uptake with cocaine, either direction; LLC-PK1 hDAT cells, [14C]-dopamine uptake with cocaine IC80; actives deviate in either direction; B-score at 10 µM; hit rate 1.3% among 110,000; AID 449768;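 active = Z score or B-score, a plate-position-corrected score, falls beyond the plate's 99.7% confidence bounds, in either direction; inactive = both scores lie inside the 99.7% bounds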
D1 allo mod: allosteric modulators of human D1 dopamine receptor | P21728 | HEK293 D1, CRE-luciferase, dopamine EC30 potentiation; actives deviate in either direction | hit rate 5.9% among 58,000 | B-score at 10 µM;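 active = luminescence count or its row- and column-corrected plate score outside the 99.7% band of the plate's sample wells, on either side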
Target sequence (P21728 whole entry, looked up): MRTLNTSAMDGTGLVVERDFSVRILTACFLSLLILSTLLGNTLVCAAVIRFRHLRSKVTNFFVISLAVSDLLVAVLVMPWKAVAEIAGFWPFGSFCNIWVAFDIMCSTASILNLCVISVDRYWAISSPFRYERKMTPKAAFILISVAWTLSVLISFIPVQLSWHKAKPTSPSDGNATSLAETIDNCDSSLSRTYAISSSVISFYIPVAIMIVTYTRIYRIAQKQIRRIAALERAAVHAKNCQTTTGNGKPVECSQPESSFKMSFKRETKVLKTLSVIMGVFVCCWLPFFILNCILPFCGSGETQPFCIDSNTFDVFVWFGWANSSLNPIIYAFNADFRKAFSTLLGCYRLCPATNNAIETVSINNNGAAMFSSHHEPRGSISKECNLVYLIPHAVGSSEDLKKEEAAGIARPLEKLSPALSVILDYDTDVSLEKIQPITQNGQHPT
AP complement: orthogonal test for alternative complement pathway inhibitors | Human serum alternative complement pathway, LPS-coated ELISA, C3 deposition; tested in compound mixtures | inhibition, % at 5 µM | hit rate 0.08% among 62,000 | AID 1235;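 active = inhibition above 30% in each of the two pooled mixtures holding the compound, so the lower value exceeds 30%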
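Test system – human serum alternative complement pathway, C3 deposition on LPS-coated wells · Buffer or medium – diluted human serum in Mg2+-EGTA GVB++ · Compound dosing – 5 µM each compound, pools of ten, 50 µM per pool · Schedule – 1 h serum-compound exposure at 37 °C · Measured by – Anti-C3 ELISA, OD 450 nm · Read-out basis – percent inhibition of C3 deposition onto LPS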
D1 mod confirm: confirmation of human D1 dopamine receptor allosteric modulators | shares compounds with D1 allo mod | luminescence at 10 µM | HEK293 D1 CRE-luciferase, dopamine EC30 potentiation; active compounds read high | hit rate 88% among 2,200 | AID 642;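 active = luminescence in either of two replicates above the same-plate mean plus 3 SD of the low-dose dopamine control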
D1 ag no DA: D1 (human) signaling in absence of dopamine | shares compounds with D1 allo mod | HEK293 D1 CRE-luciferase, luminescence, no dopamine; active compounds read high | luminescence at 10 µM | hit rate 0.8% among 1,900 | AID 646; in the data active = luminescence above about 3900
Isoprot counter: isoproterenol response counter-screen activity for D1 modulators. luminescence at 10 µM. HEK293 D1 CRE-luciferase, isoproterenol EC30 counter-screen; active compounds read high. hit rate 63% among 2,200. shares compounds with D1 allo mod. AID 647;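 active = luminescence in either replicate above plate mean of wells with a partly effective reference agonist dose plus 3 SD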;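 note: isoproterenol raises cAMP through native beta-adrenoceptor Gs so signal bypasses D1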
Each line names hits and unclear results; the compound was inactive in the other large screens (follow-up assays come after a bar, where shown).

Nc1nnc(SCC(=O)c2ccccc2)s1	none
CC1(C)CC(=O)c2cc(OCC(=O)NCCCN3CCN(c4ccccc4F)CC3)ccc2O1	D1 allo mod 5.6 | D1 mod confirm 6164 | Isoprot counter 10276
COc1ccc(CCNC(=O)CN2C(=O)c3ccccc3S2(=O)=O)cc1OC	D1 allo mod 4.3 | D1 mod confirm 7364 | D1 ag no DA inactive | Isoprot counter 3356
COc1ccc(-c2nc(N3CCOCC3)nc3n[nH]c(N)c23)cc1	D1 allo mod 5 | D1 mod confirm 12424 | Isoprot counter 3892
O=C1NC(c2ccco2)Nc2ccccc21 (stereo unspecified)	none
O=C(NCCCN1CCN(c2ccccc2F)CC1)C1CCN(S(=O)(=O)N2CCOCC2)CC1	D1 allo mod 14 | D1 mod confirm 15768 | D1 ag no DA 10072 | Isoprot counter 11884
CCOC(=O)c1ccc(Oc2nc(NC)nc(SC)n2)cc1	D1 allo mod 8 | D1 mod confirm 17796 | D1 ag no DA inactive | Isoprot counter inactive
CCOC(=O)c1cc(C#N)c(SC)nc1-c1ccccc1	none (no result: Candida biofilm, MMP-13 inhibitor, D1 allo mod, AP complement)
O=C1CC(c2cccs2)c2cc3c(cc2N1)OCCO3 (stereo unspecified)	D1 allo mod 7 | D1 mod confirm 10536 | D1 ag no DA inactive | Isoprot counter inactive
CCOc1ccccc1NC(=O)C1C2C=CC(O2)C1C(=O)O (stereo unspecified)	D1 allo mod 4.8 | D1 mod confirm inactive | D1 ag no DA inactive | Isoprot counter inactive
CCCCCCCNC(=O)COc1ccc2c(c1)C(=O)CC(C)(C)O2	none (no result: MMP-13 inhibitor, D1 allo mod, AP complement)
CCOC(=O)c1c(N)c(C#N)cn1-c1ccccc1	D1 allo mod 20 | D1 mod confirm 19404 | D1 ag no DA inactive | Isoprot counter 4256
Cc1c(NC(=O)C(C)Sc2nc3ccccc3c(=O)n2CCO)c(=O)n(-c2ccccc2)n1C (stereo unspecified)	none
Cc1nc(SC2CCOC2=O)c2c(C)c(C)sc2n1 (stereo unspecified)	none (no result: Candida biofilm, MMP-13 inhibitor, D1 allo mod, AP complement)
CCCc1cc(Nc2cccc(OCC)c2)n2ncnc2n1	D1 allo mod 3.2 | D1 mod confirm 11224 | D1 ag no DA inactive | Isoprot counter 3284
COc1cccc(-n2c(SCc3c(C)noc3C)nnc2-c2cccc(S(=O)(=O)N(C)C)c2)c1	D1 allo mod 9.1 (no result: Candida biofilm) | D1 mod confirm 12244 | D1 ag no DA inactive | Isoprot counter 5452
O=C(Nc1ccc2c(c1)OCCO2)c1ccc2nccnc2c1	none (no result: D1 allo mod)
O=[N+]([O-])c1ccc2nccn2c1	none (no result: Candida biofilm, MMP-13 inhibitor, D1 allo mod, AP complement)
CC(=NCc1cccnc1)C1=C(O)c2ccccc2C1=O	D1 allo mod 3 | D1 mod confirm 5700 | D1 ag no DA inactive | Isoprot counter inactive
C/C(Cl)=C/Cn1c(=O)c2c(nc(Br)n2Cc2ccccc2)n(C)c1=O	D1 allo mod 4.8 | D1 mod confirm 11400 | D1 ag no DA inactive | Isoprot counter 3484
Cc1nn(-c2ccccc2)c2c1/C(=N/O)CC(C)(C)C2	D1 allo mod 12 (no result: hDAT+cocaine) | D1 mod confirm 11596 | D1 ag no DA inactive | Isoprot counter 3788
O=C1OCCC1Sc1ncnc2sc3c(c12)CCC3 (stereo unspecified)	D1 allo mod 5.2 | D1 mod confirm 7272 | D1 ag no DA inactive | Isoprot counter inactive
CCOc1ccccc1NC(=O)C1C2C=CC(C2)C1C(=O)O (stereo unspecified)	none (no result: MMP-13 inhibitor, D1 allo mod, AP complement)
O=C(NCCc1csc(-c2cccnc2)n1)c1cccs1	none (no result: hDAT+cocaine, D1 allo mod)
O=c1[nH]c(SCc2cccc(Cl)c2)nc2c1CCCC2	none
COc1ccc(-c2nnc(COc3ccc4ccccc4c3)o2)cc1OC	hDAT+cocaine 2.9, D1 allo mod 4.9 (no result: MMP-13 inhibitor) | D1 mod confirm 20456 | D1 ag no DA inactive | Isoprot counter 3496
O=C(c1ccc(COc2ccc3c(c2)CCC3)o1)N1CCN(c2ccccc2)CC1	none (no result: Candida biofilm, AP complement)
O=C(NCCc1ccc(Cl)cc1)C1CCC(=O)N1Cc1ccc(F)cc1 (stereo unspecified)	none (no result: MMP-13 inhibitor, D1 allo mod, AP complement)
